Laboratory results from ChEMBL document CHEMBL1629542, “Epigallocatechin gallate inactivates clinical isolates of herpes simplex virus” (Antimicrob Agents Chemother, 2008).
Active and inactive are the calls of the source. No cut-off for these calls is given here.

Key:
Human alphaherpesvirus 1 [1] = assay: Antiviral activity against Human herpesvirus 1 isolate P56 infected in African green monkey vero cells assessed as reduction in viral titer; format: functional, organism-based; conditions: Human alphaherpesvirus 1, isolate P56, Vero
How it was run: (§1)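 Laboratory HSV-1 F1 or patient-swab HSV-1 isolates were prepared as clarified Vero supernatants. They were incubated 1 h with a range of EGCG concentrations in RPMI 1640/1% FCS at pH 7.4. Titres were determined on Vero cells by 5-day CPE endpoint (Reed-Muench). IC99 was read graphically as 99% titre drop from untreated; mean ± SD, three experiments.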

Human alphaherpesvirus 2 [2] = assay: Antiviral activity against Human herpesvirus 2 isolate P47 infected in African green monkey CV1 cells; format: functional, organism-based; conditions: Human alphaherpesvirus 2, isolate P47, CV-1
How it was run: (§2)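 HSV-2 (clinical swab isolates or strain 333) was grown in CV-1 cells and used as clarified supernatant. Virus was exposed to graded EGCG for 1 h in RPMI 1640 with 1% FCS, pH 7.4. Tenfold dilutions were titrated on CV-1 cells, three wells each, 5 days at 37°C, scoring CPE. TCID50 was calculated by Reed-Muench. IC99 was read graphically as 99% titer drop from the zero-concentration titer. Mean of three experiments.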

Human alphaherpesvirus 2 [3] = assay: Antiviral activity against Human herpesvirus 2 isolate P12 infected in African green monkey CV1 cells assessed as log reduction in viral titer at 12.5 uM; format: functional, CV-1
How it was run: (§3)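 HSV-2 patient-swab isolates were grown as clarified CV-1 supernatants and incubated 1 h with a range of EGCG concentrations (RPMI 1640/1% FCS, pH 7.4). They were titrated on CV-1 cells from 10-fold dilutions by 5-day CPE at 37°C, with Reed-Muench TCID50. IC99 was derived graphically as 99% reduction from zero-drug titre; mean ± SD, three experiments.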

Human alphaherpesvirus 1 [4] = assay: Binding affinity to Envelope glycoprotein D in Human herpesvirus 1 F1 assessed as macromolecular complex formation by SDS-PAGE
How it was run: (§4)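 Purified HSV-1 gB or gD (500 to 700 μg/ml) was incubated with EGCG (250 μg/ml; 545 μM) in 0.1 M potassium phosphate, pH 7.0, at 35°C for 24 h. Products were denatured at 50°C for 15 min in sample buffer and run on 6.5% SDS-PAGE. Bands were stained with Coomassie blue to detect higher-molecular-weight complexes.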

Human alphaherpesvirus 2 [5] = assay: Antiviral activity against Human herpesvirus 2 isolate P47 infected in African green monkey CV1 cells assessed as log reduction in viral titer at 12.5 uM; format: functional, CV-1; how it was run: as §2
Human alphaherpesvirus 1 [6] = assay: Antiviral activity against Human herpesvirus 1 isolate P32 infected in African green monkey vero cells assessed as log reduction in viral titer at 100 uM after 30 mins; format: functional
How it was run: (§5)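 In the time course, HSV-1 clinical isolates (clarified Vero supernatants) were exposed to 100 μM EGCG for varying times up to 60 min. Residual infectivity was then titrated on Vero cells by 5-day CPE endpoint with Reed-Muench calculation. Mean ± SD of three separate experiments.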

Human alphaherpesvirus 1 [7] = assay: Antiviral activity against Human herpesvirus 1 isolate P15 infected in African green monkey vero cells assessed as log reduction in viral titer at 50 uM; format: functional; how it was run: as §1
Human alphaherpesvirus 1 [8] = assay: Antiviral activity against Human herpesvirus 1 F1 infected in African green monkey vero cells assessed as reduction in viral titer; format: functional, organism-based; conditions: Human alphaherpesvirus 1, F1, Vero; how it was run: as §1
Human alphaherpesvirus 1 [9] = assay: Antiviral activity against Human herpesvirus 1 F1 assessed as decrease in labeled gD envelope glycoprotein at 100 uM after 2 hrs by electron microscopy; format: functional, organism-based
How it was run: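 Purified HSV-1 F1 virions were treated with 100 μM EGCG for 2 h, fixed in glutaraldehyde/paraformaldehyde and LR White-embedded without osmium. Nickel-grid sections were blocked with BSA and goat serum, then labelled overnight with anti-gB or anti-gD monoclonal (1:15) and 15 nm colloidal gold. Labelled versus unlabelled particles were counted in 10 fields of 100 particles; mean ± SD.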

Human alphaherpesvirus 1 [10] = assay: Antiviral activity against Human herpesvirus 1 F1 infected in African green monkey vero cells assessed as log reduction in viral titer at 100 uM; format: functional
How it was run: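 HSV-1 F1 was grown in Vero cells and the clarified supernatant was incubated with 100 μM EGCG for 60 min at 37°C in RPMI 1640/1% FCS, pH 7.4. Titre was then measured on Vero cells from 10-fold dilutions, three wells per dilution, over 5 days at 37°C by CPE. TCID50 was calculated by Reed-Muench; three separate experiments.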

Human alphaherpesvirus 1 [11] = assay: Antiviral activity against Human herpesvirus 1 F1 infected in African green monkey CV1 cells assessed as log reduction in viral titer at 100 uM; format: functional, CV-1
Human alphaherpesvirus 2 [12] = assay: Antiviral activity against Human herpesvirus 2 strain 333 infected in African green monkey CV1 cells assessed as log reduction in viral titer at 100 uM; format: functional, CV-1
How it was run: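 Lab strain HSV-2 333 was grown and titrated either in CV-1 cells or in Vero cells. Virus was incubated with 100 μM EGCG for 60 min, then titrated as tenfold dilutions for 5 days at 37°C with CPE scoring. Reed-Muench TCID50 of treated versus control virus gave the titer decrease. Mean of three experiments.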

Human alphaherpesvirus 1 [13] = assay: Antiviral activity against Human herpesvirus 1 isolate P32 infected in African green monkey vero cells assessed as log reduction in viral titer at 50 uM; format: functional; how it was run: as §1
Human alphaherpesvirus 2 [14] = assay: Antiviral activity against Human herpesvirus 2 isolate P2 infected in African green monkey CV1 cells; format: functional, organism-based; conditions: Human alphaherpesvirus 2, isolate P2, CV-1; how it was run: as §3
Human alphaherpesvirus 1 [15] = assay: Antiviral activity against Human herpesvirus 1 isolate P56 infected in African green monkey vero cells assessed as log reduction in viral titer at 100 uM after 30 mins; format: functional; how it was run: as §5
Human alphaherpesvirus 2 [16] = assay: Antiviral activity against Human herpesvirus 2 isolate P47 infected in African green monkey CV1 cells assessed as log reduction viral titer at 50 uM; format: functional, CV-1; how it was run: as §2
Human alphaherpesvirus 2 [17] = assay: Antiviral activity against Human herpesvirus 2 isolate P11 infected in African green monkey CV1 cells assessed as log reduction in viral titer at 100 uM within 10 mins; format: functional, CV-1
How it was run: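 HSV-2 clinical isolates from clarified CV-1 supernatants were held with 100 μM EGCG for timed intervals, from 10 min onward. Surviving virus was titrated on CV-1 cells by 10-fold dilution and 5-day CPE scoring, with TCID50 by Reed-Muench. Values are mean ± SD, three experiments.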

Human alphaherpesvirus 2 [18] = assay: Antiviral activity against Human herpesvirus 2 isolate P47 infected in African green monkey CV1 cells assessed as log reduction in viral titer at 100 uM within 10 mins; format: functional, CV-1
How it was run: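 Time course: clarified CV-1 supernatant of HSV-2 (clinical isolates or strain 333) was exposed to 100 μM EGCG for increasing times. It was then titrated by tenfold dilution on CV-1 cells, three wells per dilution, for 5 days at 37°C with CPE read-out. Reed-Muench TCID50 was compared with the untreated titer. Mean of three separate experiments.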

Human alphaherpesvirus 1 [19] = assay: Antiviral activity against Human herpesvirus 1 isolate P32 infected in African green monkey vero cells assessed as log reduction in viral titer at 100 uM within 10 mins; format: functional; how it was run: as §5
Human alphaherpesvirus 1 [20] = assay: Binding affinity to Envelope glycoprotein B in Human herpesvirus 1 F1 assessed as macromolecular complex formation by SDS-PAGE; how it was run: as §4

O=C(O[C@@H]1Cc2c(O)cc(O)cc2O[C@@H]1c1cc(O)c(O)c(O)c1)c1cc(O)c(O)c(O)c1 [EPIGALOCATECHIN GALLATE] was tested, and the IC99 (Human alphaherpesvirus 1 [1]) was 18.3 µM, the IC99 (Human alphaherpesvirus 2 [2]) was 12.5 µM and the FC (Human alphaherpesvirus 2 [3]) was “>=2”. For the same compound, the Activity (Human alphaherpesvirus 1 [4]) was “Active”, the FC (Human alphaherpesvirus 2 [5]) was “>=2” and the FC (Human alphaherpesvirus 1 [6]) was 2. The FC (Human alphaherpesvirus 1 [7]) was 2, the IC99 (Human alphaherpesvirus 1 [8]) was 72.3 µM and the Activity (Human alphaherpesvirus 1 [9]) was “Active”. The FC (Human alphaherpesvirus 1 [10]) was “>=3”, the FC (Human alphaherpesvirus 1 [11]) was 3.5 and the FC (Human alphaherpesvirus 2 [12]) was 4. It also gave an FC (Human alphaherpesvirus 1 [13]) of 2, an IC99 (Human alphaherpesvirus 2 [14]) of 12.3 µM and an FC (Human alphaherpesvirus 1 [15]) of 2. For the same compound, the FC (Human alphaherpesvirus 2 [16]) was >4, the FC (Human alphaherpesvirus 2 [17]) was 2 and the FC (Human alphaherpesvirus 2 [18]) was 2. The FC (Human alphaherpesvirus 1 [19]) was 2 and the Activity (Human alphaherpesvirus 1 [20]) was “Active”.
